In all, about 1,300 compounds went through this assay and about 65 (5%) were called active. The sample holds actives, similar compounds and a random draw of the others, so the mix is not that of the screen.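 How the source made its calls: active means growth inhibition reaching a set limit at one or more tested doses; inactive means the rest.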 Potency and affinity values are given separately.
experiment: growth inhibition of wild-type E. coli, dose response, BW25113 wild type, OD615 (AID 638); conditions: at 100 µM (top of the series)
Summary of the method: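 Assay system: E. coli BW25113 wild type; buffer or medium: Kanamycin-supplemented LB broth; signal: optical density (absorbance) at 615 nm; controls: chloramphenicol 30 µM control; doses: compound concentration series; times: bacterial exposure to compound 20 h at 37 °C; evaluation: IC50 from 4-parameter logistic, bounds fixed 0–100%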

Row | Compound | growth inhibition
1 | CCC(=Nc1ccc(OC)cc1OC)c1c(O)n(C2CCCCC2)c(=O)[nH]c1=O | -2.11% (inactive)
2 | CN(C)C1(c2nnnn2CCOC(=O)Nc2ccc(Cl)cc2)CCCCC1 | 4.48% (inactive)
3 | Cc1nn(-c2ccccc2)c(Cl)c1C1C(C#N)=C(N)Oc2c1c(=O)oc1ccccc21 (stereo not given) | 3.35% (inactive)
4 | Clc1ccc(COC(Cn2ccnc2)c2ccc(Cl)cc2Cl)c(Cl)c1 (stereo not given) | 10.9% (active)
5 | Clc1ccc(COC(Cn2ccnc2)c2ccc(Cl)cc2Cl)cc1 (stereo not given) | 4.14% (inactive)
